High-throughput results from PubChem.
A selection: hits, their analogues and other compounds. The true share with any hit is near 7.2%.
HEK293 NFkB inh: inhibitors of the PMA/ionomycin-induced NF-kB reporter in HEK293 cells. HEK-293 NF-kB luciferase reporter, luminescence. inhibition, % at 3 µM. 0.21% of 62,000 active. AID 465;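 active = inhibition above the mean of all tested compounds plus 3 SD, cut at about 40% in these data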
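System: NF-kB luciferase reporter HEK-293 cells | Replication: Single test | Control set: DMSO vs reference inhibitor | Evaluation: % inhibition | Schedule: 1 h pretreatment, 16 h stimulation, 37 °C | Probe or stimulus: PMA with ionomycin | Compound dosing: One dose, 3 µM | Detection: Luciferase luminescence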
D1 mod: D1 dopamine receptor (human) allosteric modulation | P21728 | HEK293 D1, CRE-luciferase, dopamine EC30 potentiation; actives deviate in either direction | 5.9% of 58,000 active | B-score at 10 µM;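 active = luminescence count or its row- and column-corrected plate score outside the 99.7% band of the plate's sample wells, on either side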
M1 antagonist: M1 muscarinic receptor (rat) antagonism | CHO-M1 cells, Fluo-4 calcium, ACh EC80 antagonist mode; active compounds read low | B-score at 10 µM | 3.4% of 64,000 active | AID 628;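 active = calcium fluorescence response, raw or row-and-column corrected B-score, differing from the plate sample mean either way at a set confidence level, mostly lower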
Target sequence (P08482 whole entry, looked up): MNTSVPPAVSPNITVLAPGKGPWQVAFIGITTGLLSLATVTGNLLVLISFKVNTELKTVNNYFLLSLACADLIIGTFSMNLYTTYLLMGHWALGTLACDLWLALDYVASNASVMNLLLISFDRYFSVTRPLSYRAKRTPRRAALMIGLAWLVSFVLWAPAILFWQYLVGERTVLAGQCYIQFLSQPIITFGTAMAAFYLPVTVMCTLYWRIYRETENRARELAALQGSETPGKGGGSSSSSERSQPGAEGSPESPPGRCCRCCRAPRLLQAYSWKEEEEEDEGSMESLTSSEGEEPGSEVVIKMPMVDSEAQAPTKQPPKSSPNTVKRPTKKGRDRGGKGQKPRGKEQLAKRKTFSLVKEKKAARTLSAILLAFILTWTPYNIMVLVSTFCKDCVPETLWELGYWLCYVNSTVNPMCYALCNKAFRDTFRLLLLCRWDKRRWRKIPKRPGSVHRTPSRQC
M1 agonist: activates the M1 muscarinic receptor; CHO-M1 cells, Fluo-4 calcium fluorescence, agonist mode; active compounds read high; B-score at 10 µM; 3% of 64,000 active; AID 626;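 active = fluorescence rise, raw or as B-score row- and column-corrected plate score, outside the 99.7% band of its plate's samples, either direction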
BAP1 block: blocks human BAP1 ubiquitin-AMC hydrolysis | Q92560 | recombinant BAP1, Ub-AMC hydrolysis fluorescence kinetic; active compounds read low | calls only at 20 µM | 0.48% of 72,000 active | AID 436;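 active = activity remaining at or below 50% of control, provided the compound also passes the data quality filters; inactive = the rest, including low values that fail the filters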
hDAT+cocaine: modulates human dopamine transporter uptake under cocaine. Q01959. LLC-PK1 hDAT cells, [14C]-dopamine uptake with cocaine IC80; actives deviate in either direction. B-score at 10 µM. 1.3% of 110,000 active;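 active = Z score or B-score, a plate-position-corrected score, falls beyond the plate's 99.7% confidence bounds, in either direction; inactive = both scores lie inside the 99.7% bounds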
A number is an active result; 0 = inactive; - = no result given.

SMILES	HEK293 NFkB inh	D1 mod	M1 antagonist	M1 agonist	BAP1 block	hDAT+cocaine
CC(=O)c1c(C)[nH]c(C(=O)NCCc2ccccc2)c1C	0	-3.5	0	0	0	0
CC(=O)Oc1cccc(/C=c2\sc3nc(-c4ccco4)nn3c2=O)c1	0	0	0	0	0	0
CCn1c(SCC(=O)Nc2nc3c(s2)CCCC3)nnc1-c1ccccc1	0	0	0	0	0	3.7
COCCn1c(=O)[nH]c2cc(C(=O)NCCCN3CCN(c4ccc(F)cc4)CC3)ccc2c1=O	0	-4.4	0	0	0	0
O=C(NCCc1ccccc1)C1CCN(S(=O)(=O)N2CCCC2)CC1	0	0	0	0	0	0
CCOC(=O)C1=C(CC)Nc2ccccc2N=C1NC(=O)c1cc(S(=O)(=O)N(C)C)ccc1Cl	-	-	-	-	-	0
COc1ccccc1NC=C1C(=O)OC2(CCCCC2)OC1=O	0	-6.9	0	0	0	0
CCCOC(=O)C1=C(C)N(C)C(=O)NC1c1cc(Cl)c(O)c(OC)c1 (stereo not given)	-	-	-	-	0	-
COc1ccc(-c2cn3c4c(sc3n2)CCCC4)cc1	0	-5	0	0	0	0
CCOC(=O)c1nn2c(C(F)(F)F)cc(-c3ccc(Br)cc3)nc2c1Br	-	-	-	-	0	-
O=C(NC1CCCCCC1)C1CCN(C(=O)Cc2ccccc2)CC1	0	0	0	0	0	0
CCCCOc1ccc(C(=O)CCN2CCCCC2)cc1	-	0	0	0	0	0
CCOc1cc(CNC(C)(C)CO)cc(Br)c1OCc1ccc(Cl)cc1Cl	-	-	-	-	-	2.5
CCC(CC)C(=O)NCCc1cc2c(C)ccc(C)c2[nH]c1=O	0	0	0	0	0	-
CC(=O)Nc1nc(-c2ccccc2)nc(C)c1C(C)=O	0	0	0	0	0	-8.5
Cn1ccnc1SCC(=O)Nc1ccc2ccccc2c1	0	-6.6	0	0	0	0
CCn1c(SCC(C)=O)nc2c1c(=O)[nH]c(=O)n2C	-	-	-	-	0	-
CCN1CCN(c2cc(C)c3cc(NC(=O)Cc4ccc(OC)c(OC)c4)ccc3n2)CC1	0	0	0	0	0	3.1
CCc1ccc2[nH]c(=O)c(CN(CCCN3CCOCC3)C(=O)Nc3ccc(Cl)cc3)cc2c1	0	0	0	0	0	0
CCOc1ccc(-c2nc(-c3ccc(OC)c(OC)c3)no2)cc1OCC	0	0	0	0	0	0
COC(=O)c1ccc(Cn2nc(C)c(Br)c2C)cc1	0	-2.7	0	0	0	0
O=c1oc(-c2cccnc2)nc2ccccc12	0	-4.51	0	0	0	0
Cn1c(=O)c(C(=O)Nc2ncccc2O)c(O)c2ccccc21	0	0	0	0	-	2.2
COC(=O)CC(=O)Cc1nc(N)nc(Nc2ccc(C)c(C)c2)n1	-	-5.4	0	0	0	0
CC(c1nc2ccccc2o1)N1C(=O)c2ccccc2C1=O (stereo not given)	-	-	-	-	-	0
SMILES	HEK293 NFkB inh	D1 mod	M1 antagonist	M1 agonist	BAP1 block	hDAT+cocaine
O=C(CC(c1ccccc1)N(C(=O)Nc1ccccc1Cl)c1ccccc1)C1CC1 (stereo not given)	-	-	-	-	0	-
CC(=O)Nc1ccc(S(=O)(=O)NC2CCC(C(=O)O)CC2)cc1 (stereo not given)	-	-	-	-	0	-
O=C(c1ccc(Br)o1)N1CCN(C/C=C/c2ccccc2)CC1	0	-3.7	0	0	0	0
CC1(C)c2[nH]c3ccccc3c2C[C@@H]2C(=O)N(Cc3ccccc3)C(=O)N21	-	-	-	-	-	0
O=C(NCCN1CCCC1)c1ccc2c(=O)n(CCc3ccccc3)c(=O)[nH]c2c1	0	-3.7	0	0	-	-8.2
CC(C)NC(=O)CSc1nc2ccccc2n1-c1ccccc1	0	0	0.945	0	0	0
CNC(=O)[C@H]1O[C@@H](n2cnc3c(N)ncnc32)C(O)[C@H]1O (stereo not given in full)	-	-	-	-	0	-
N=c1oc2ccc3ccccc3c2cc1-c1nnc2n1CCCCC2	0	0	0	0	0	3.4
Cc1csc(NC(=O)CSc2nnc(-c3ccco3)n2C)n1	0	0	0	0	0	0
CCCCNC(=O)C1CCCN1C(=O)NC1CCCCC1 (stereo not given)	-	-	-	-	-	-7.9
CC1(C)CC(=O)C2=C(C1)OC1=C(C(=O)CC(C)(C)C1)C2c1ccc(O)cc1O	0	0	0	158	0	0
Cc1cc(C)c2nc(N3CCCC(C(=O)N4CCC(C(N)=O)CC4)C3)sc2c1 (stereo not given)	0	-4.1	0	0	0	0
CC(=O)Oc1cc2oc(=O)c3c(c2cc1Cl)CCC3	0	0	0	0	-	5.6
CC(C)n1c(-c2ccc(N(C)C)cc2)nc2ccccc21	0	-4.62	0	0	0	0
Cn1c(COc2ccc3ccccc3c2)nnc1SCC(=O)OC1CCCCC1	-	-	-	-	-	0
CCn1nc(C)c(NC(=O)CCCSc2nc(-c3ccco3)cc(C(F)(F)F)n2)c1C	0	0	0	0	0	0
C[C@H](C(=O)C=[N+]=[N-])N1C(=O)c2ccccc2C1=O	0	0	0	0	0	-7.1
COc1cc(C(=O)Nc2nnc(C(C)C)s2)cc(OC)c1OC	-	-	-	-	0	-
O=C(Oc1ccnc2cc(Cl)ccc12)N1CCCCCC1	0	0	0	0	0	0
O=C1NC(c2cccs2)Nc2sc3c(c21)CCCC3 (stereo not given)	0	0	0	0	0	2.8
CC(C)Cn1c(N)c(C(=O)NCC2CCCO2)c2nc3ccccc3nc21 (stereo not given)	0	-	0	0	0	0
COc1ccccc1-n1c(C)nnc1SCC(=O)NCc1ccccc1	-	-	-	-	-	0
COc1cc(C2N=C(c3ccccc3)NO2)cc(Br)c1O (stereo not given)	0	0	0	0	0	2.6
CCCN(CCC)C(=O)Cn1c(=O)n(CCC(=O)NCCc2ccccc2)c(=O)c2ccccc21	-	-	-	-	-	-8
COC(=O)c1ccc(-n2nnnc2SCC(=O)NC(C)(C)C)cc1	-	-	-	-	0	-
SMILES	HEK293 NFkB inh	D1 mod	M1 antagonist	M1 agonist	BAP1 block	hDAT+cocaine
O=C(NCCc1ccccc1)[C@@H]1CC=C[C@@H]2CCN(Cc3ccc(Cl)c(Cl)c3)C(=O)[C@@H]21	-	-	-	-	-	3.2
Cc1ccc(OCC(O)CN2CCN(CC(O)COc3ccc(C)cc3)CC2)cc1 (stereo not given)	0	0	0	0	0	0
Cc1cc(/C=N/n2cnnc2)c(C)n1-c1ccc(OCc2ccc(Cl)cc2Cl)cc1	-	-	-	-	-	0
Cc1cccc(N2C(=O)C(Cl)=C(Nc3c(C)n(C)n(-c4ccccc4)c3=O)C2=O)c1C	-	-	-	-	-	0
Cc1nn(C(=O)c2ccc3c(c2)OCO3)c(N)c1-c1ccccc1	0	-5.7	0	0	0	0
CCCOC(=O)C1=C(C)NC2=C(C(=O)CCC2)C1c1ccccc1OC(C)C (stereo not given)	-	-	-	-	0	-
CCCCOc1ccccc1NC(=O)c1ccc(=O)[nH]c1	0	0	0	0	0	0
COc1ccc(C(=O)NCC(=O)NCC2COc3ccccc3O2)cc1 (stereo not given)	-	-	-	-	-	0
CCN1C(=O)/C(=C2/C=CC=CN2C)OC1=S	0	0	0	0	0	0
CC(=O)c1ccc(NC(=O)c2ccc(N)cc2)cc1	-	-	-	-	0	-
Cc1ccc(-c2c3c(=O)n(C)c(=O)n(C)c3c3c(C)cc(C)nn23)cc1	0	-	-13	9.5	0	-
O=C(Nc1ccc(S(=O)(=O)N2CCOCC2)cc1)C1CCCCC1	0	0	0	0	0	0
CCOC(=O)C1=C(CC)Nc2ccccc2N=C1NC(=O)Nc1ccccc1OC	0	0	0.84	0	0	0
